The target in data set [1] is TNF-α. The settings on record: read-out: Kd TNF-α; cited from earlier work.
In data set [2] the target is T1, TNFR1 (Homo sapiens, UniProt P19438).
T1 sequence (P19438 30-455): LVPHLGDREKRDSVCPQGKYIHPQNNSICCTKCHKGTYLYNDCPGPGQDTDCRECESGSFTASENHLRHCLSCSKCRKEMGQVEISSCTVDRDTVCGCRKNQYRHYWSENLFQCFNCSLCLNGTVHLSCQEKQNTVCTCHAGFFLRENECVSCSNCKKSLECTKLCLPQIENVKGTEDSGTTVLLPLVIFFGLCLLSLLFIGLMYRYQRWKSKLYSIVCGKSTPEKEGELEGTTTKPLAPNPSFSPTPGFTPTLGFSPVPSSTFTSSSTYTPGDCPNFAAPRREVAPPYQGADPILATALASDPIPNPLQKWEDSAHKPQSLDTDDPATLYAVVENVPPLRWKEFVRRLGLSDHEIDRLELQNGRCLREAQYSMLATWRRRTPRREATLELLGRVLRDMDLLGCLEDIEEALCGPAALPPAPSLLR
Kind of data set: SPR-based binding assay, immobilized TNFR1. The settings on record: read-out: Kd for TNFR1, 4 to 256 μM, steady-state affinity model. In a few lines: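 Human TNFR1 in 10 mM sodium acetate, pH 5.5, amine-coupled to a CM5 chip. Single-concentration screen at 50 μM in PBS with 5% DMSO, 120 s injection at 30 μL/min. For affinity, 4–256 μM in the same buffer was passed over reference and active channels at 30 μL/min, with 120 s association and 120 s dissociation. Kd from a steady-state affinity fit.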

For another data set, the system named is L929 cells. Briefly: TNF-α-induced L929 cytotoxicity. The settings on record: 25–200 μM, 10 ng/mL TNF-α and 1 μg/mL actinomycin D, 18 h. It is filed as cell-based. In a few lines: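 L929 cells seeded at 2.0 × 10⁴ cells/well and cultured overnight. Test compound (25–200 μM) was premixed with 10 ng/mL TNF-α plus 1 μg/mL actinomycin D, then added for 18 h. Viability was read by microscopy and CCK-8 (OD 450 nm). %I = (OD AMD+TNF+compound − OD AMD+TNF)/(OD AMD − OD AMD+TNF) × 100. Three independent experiments in triplicate, mean ± SEM.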

Data set [3] deals with TNF-α (Homo sapiens, UniProt P01375). Kind of data set: SPR-based binding assay, immobilized TNF-α. As to conditions: read-out: Kd (μM) TNF-α, 2–128 μM, PBS with 5% DMSO. A digest of the protocol: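 Human TNF-α at 50 μg/mL in 10 mM sodium acetate, pH 5.0, amine-coupled to a CM5 chip. Hits were screened at 50 μM in PBS running buffer with 5% DMSO. A 2–128 μM concentration series was injected for 120 s, with 120 s dissociation. Kd came from fitting the sensorgrams in evaluation software. Representative of three independent experiments.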

In data set [4] the target is TNFR1. The settings on record: cited from earlier work.

These results are taken from PMC6732210 (Journal of chemical information and modeling, 2017).

Entries after “also recorded” stand apart in the source; their conditions may differ. Like-named read-outs stand apart in the source and are kept apart here.

TNF-α (Homo sapiens, UniProt P01375), sequence (P01375 77-233 limits assumed): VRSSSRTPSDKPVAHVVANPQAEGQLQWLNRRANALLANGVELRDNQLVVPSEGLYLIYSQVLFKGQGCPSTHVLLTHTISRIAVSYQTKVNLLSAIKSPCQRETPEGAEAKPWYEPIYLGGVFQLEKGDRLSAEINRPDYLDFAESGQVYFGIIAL

One may read the Kd as the concentration at which binding is half-saturated. For `Cc1cc2occ(CN(C)CCN(C)Cc3cn(-c4cccc(C(F)(F)F)c4)c4ccccc34)c(=O)c2cc1C` [SPD-304], at TNF-α [1], the Kd is 5.36 µM. As to `O=C(NCc1ccc2c(c1)OCO2)C1CCCN(c2ncnc3nc[nH]c23)C1` (centres unmarked) [Compound R1], the Kd on TNFR1 [2] amounted to 16 µM. For the same molecule, in the data set with L929 cells, the “Inhibition of TNF-α-mediated cytotoxicity on L929 cells (in words)” value (“Inhibition” for short) is recorded as “dose-dependent inhibition; also recorded: activities similar to that of C87”. `O=c1c(N=Nc2nc3ccccc3s2)c(-c2ccccc2)[nH]n1-c1ccc([N+](=O)[O-])cc1` [Compound T1]: the “Inhibition” value in the data set on L929 cells is listed as “dose-dependent inhibition; also recorded: activities similar to that of C87”. The Kd at TNF-α [3] stood at 11 µM.

Consider TNF-α, for which the Kd at TNFR1 [4] (read-out: Kd for binding of TNF-α to TNFR1) was 0.00176 µM.

Regarding `O=C1Nc2c(S(=O)(=O)Nc3ccccc3)cc(S(=O)(=O)Nc3ccccc3)c3cccc1c23` [Compound T2], the “Inhibition” value in the data set on L929 cells was “no activity”. Further, the Kd on TNF-α [3] was 58 µM.

Take “physcion-8-O-β-D-monoglucoside [reference compound]”: on TNFR1 [4] (read-out: Kd TNFR1), the Kd is 0.376 µM.

For `O=C(O)CCC(=O)Nc1sc2c(c1C(=O)Nc1cccc3ccccc13)CCCC2` [Compound T4], the “Inhibition” value in the data set on L929 cells is reported as “no activity”. The Kd at TNF-α [3] was 113 µM.
